The source made the active and inactive calls. The rule behind the calls is not given here.
Key:
[1] = tested on: RAW264.7; assay: Antiinflammatory activity against LPS-stimulated mouse RAW264.7 cells assessed as inhibition of NO production at 20 uM after 20 hrs relative to control; assay type: functional; conditions: RAW264.7, 20 h
In short: (§1)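 RAW 264.7 cells plated at 1 × 10⁵ cells/mL in 10% FBS–DMEM and grown 24 h, then moved to 1% FBS medium. Cells were stimulated with LPS (1 µg/mL) with or without compound for 20 h. Nitrite accumulated in supernatant was read by Griess reagent (10 min, room temperature, A570). Inhibition is relative to LPS control, n = 3; IC50 given as mean ± SD of three experiments.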

[2] = tested on: RAW264.7; assay: Antiinflammatory activity against LPS-stimulated mouse RAW264.7 cells assessed as inhibition of NO production at 50 uM after 20 hrs relative to control; assay type: functional; conditions: RAW264.7, 20 h; in short: as §1
[3] = tested on: RAW264.7; assay: Antiinflammatory activity against LPS-stimulated mouse RAW264.7 cells assessed as inhibition of NO production at 5 uM after 20 hrs relative to control; assay type: functional; conditions: RAW264.7, 20 h; in short: as §1
[4] = tested on: RAW264.7; assay: Antiinflammatory activity against LPS-stimulated mouse RAW264.7 cells assessed as inhibition of NO production after 20 hrs; assay type: functional, cell-based; conditions: RAW264.7, 20 h; in short: as §1
[5] = tested on: RAW264.7; assay: Inhibition of iNOS protein expression in LPS-stimulated mouse RAW264.7 cells at 10 uM after 20 hrs by Western blot; assay type: functional, cell-based
In short: (§2)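 RAW 264.7 cells were exposed to compound for 20 h during LPS (1 µg/mL) activation, then washed and lysed. 20 µg lysate protein was run on 8% SDS-PAGE, blotted to PVDF and probed for iNOS and actin. iNOS band density was normalized to actin; mean ± SD of three independent densitometric analyses.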

[6] = tested on: RAW264.7; assay: Suppression of LPS-induced NF-kappaB p65 subunit translocation into nucleus in mouse RAW264.7 cells assessed as p65 protein level at 10 uM after 30 mins pretreated 30 mins before LPS challenge by Western blot; assay type: functional, cell-based
In short: (§3)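 Macrophages were pretreated with compound for 30 min, then given LPS (1 µg/mL) for a further 30 min. Nuclear extracts were immunoblotted for p65, with levels normalized to PARP as the loading control.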

[7] = Peroxynitrite radical scavenging activity assessed as dihydrohodamine 123 product by cell free assay
In short: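 In a cell-free system, oxidation of dihydrorhodamine 123 by authentic peroxynitrite was monitored by fluorescence.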

[8] = tested on: RAW264.7; assay: Cytotoxicity against mouse RAW264.7 cells; assay type: cell-based
[9] = tested on: RAW264.7; assay: Inhibition of iNOS protein expression in LPS-stimulated mouse RAW264.7 cells at 5 uM after 20 hrs by Western blot; assay type: functional; conditions: RAW264.7, 20 h; in short: as §2
[10] = tested on: RAW264.7; assay: Inhibition of iNOS mRNA expression in LPS-stimulated mouse RAW264.7 cells at 5 uM after 6 hrs by RT-PCR; assay type: functional, cell-based
In short: (§4)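 RAW 264.7 cells (1.8 × 10⁶ per 60 mm dish) were stimulated 6 h with LPS (1 µg/mL) with or without compound. Total RNA was extracted and 2 µg was reverse transcribed with random hexamers. PCR ran 25 cycles (94 °C, 55 °C, 72 °C, 30 s each), and products were resolved on 2% agarose. iNOS was normalized to β-actin; mean ± SD of three densitometric analyses.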

[11] = tested on: RAW264.7; assay: Suppression of LPS-induced NF-kappaB p65 subunit translocation into nucleus in mouse RAW264.7 cells assessed as p65 protein level at 5 uM after 30 mins pretreated 30 mins before LPS challenge by Western blot; assay type: functional, cell-based; in short: as §3
[12] = tested on: RAW264.7; assay: Inhibition of iNOS mRNA expression in LPS-stimulated mouse RAW264.7 cells at 10 uM after 6 hrs by RT-PCR; assay type: functional, cell-based; in short: as §4

CCN/C(=N/c1ccc(OCC)cc1)SC(C)C
inhibition at 20 µM [1]: < 10%
inhibition at 50 µM [2]: 22%

CCCc1ccc(/N=C(/NCC)SC(C)C)cc1
inhibition at 20 µM [1]: < 10%
inhibition at 50 µM [2]: 71%

CCN/C(=N/c1ccc(OCCn2c3ccccc3c3ccccc32)cc1)SCc1ccc(F)cc1
inhibition at 20 µM [1]: 36%
inhibition at 50 µM [2]: 40%

CCNC(=S)Nc1ccc(C)cc1
inhibition at 20 µM [1]: < 10%
inhibition at 50 µM [2]: 14%

CCNC(=S)Nc1ccc(O)cc1
inhibition at 20 µM [1]: < 10%
inhibition at 50 µM [2]: 20%

CS/C(N)=N\c1ccc(OCCn2c3ccccc3c3ccccc32)cc1
inhibition at 20 µM [1]: 22%
inhibition at 50 µM [2]: 24%

CCN/C(=N/c1ccc(OCCn2c3ccccc3c3ccccc32)cc1)SCc1ccc(C(=O)O)cc1
inhibition at 5 µM [3]: 39%
inhibition at 20 µM [1]: 90%
inhibition at 50 µM [2]: 100%
IC50 [4]: 5.3 µM
iNOS protein expression inhibition [5]: Active
Activity [6]: Active
SC50 [7]: 14 µM
Activity [8]: Non-toxic

CCN/C(=N/c1ccc(OCCn2c3ccccc3c3ccccc32)cc1)SC(C)C
inhibition at 20 µM [1]: 48%
IC50 [4]: 1.3 µM
iNOS protein expression inhibition [5]: Active
inhibition at 5 µM [9]: 79%
inhibition [10]: Active
Activity [11]: Active
Activity [6]: Active
Activity [8]: Non-toxic

CCNC(=S)Nc1ccc(OCC)cc1
inhibition at 20 µM [1]: < 10%
inhibition at 50 µM [2]: 12%

COc1cc(/C=C/C(=O)CC(=O)/C=C/c2ccc(O)c(OC)c2)ccc1O [CURCUMIN]
inhibition [12]: Active
Activity [6]: Active
Activity [8]: Non-toxic

CCN/C(=N/c1ccc(Cl)cc1)SC(C)C
inhibition at 20 µM [1]: < 10%
inhibition at 50 µM [2]: 62%

CCNC(=S)Nc1ccc(-c2ccccc2)cc1
inhibition at 20 µM [1]: < 10%
inhibition at 50 µM [2]: 23%

CC(C)S/C(N)=N\c1ccc(OCCn2c3ccccc3c3ccccc32)cc1
inhibition at 20 µM [1]: 22%
inhibition at 50 µM [2]: 30%

CCN/C(=N/c1ccc(-c2ccccc2)cc1)SC(C)C
inhibition at 5 µM [3]: 13%
inhibition at 20 µM [1]: 85%
inhibition at 50 µM [2]: 96%
IC50 [4]: 11.2 µM
iNOS protein expression inhibition [5]: Active
Activity [6]: Active
Activity [8]: Non-toxic

CCCc1ccc(NC(=S)NCC)cc1
inhibition at 20 µM [1]: < 10%
inhibition at 50 µM [2]: 23%

CCN/C(=N/c1ccc(OCCn2c3ccccc3c3ccccc32)cc1)SCc1ccc(C(=O)OC)cc1
inhibition at 20 µM [1]: 14%
inhibition at 50 µM [2]: 17%

CCNC(=S)Nc1ccc(Cl)cc1
inhibition at 20 µM [1]: < 10%
inhibition at 50 µM [2]: 11%

CCS/C(N)=N\c1ccc(OCCn2c3ccccc3c3ccccc32)cc1
inhibition at 20 µM [1]: 32%
inhibition at 50 µM [2]: 64%

CCN/C(=N/c1ccc(OCCn2c3ccccc3c3ccccc32)cc1)SC
inhibition at 20 µM [1]: 99%
inhibition at 50 µM [2]: 100%
IC50 [4]: 2.9 µM
iNOS protein expression inhibition [5]: Active
Activity [6]: Active
Activity [8]: Non-toxic

CCN/C(=N/c1ccc(C)cc1)SC(C)C
inhibition at 20 µM [1]: < 10%
inhibition at 50 µM [2]: 14%

CCN/C(=N/c1ccc(OCCn2c3ccccc3c3ccccc32)cc1)SCc1ccccc1
inhibition at 20 µM [1]: 31%
inhibition at 50 µM [2]: 33%
